Only some compounds are listed: those with a hit (about 1.6% of all), similar ones and a draw of the others.
SR-BI HDL uptake = inhibitors of mouse SR-BI mediated HDL lipid uptake | Q61009 | ldlA[mSR-BI] CHO cells, DiI-HDL uptake fluorescence, 3 h | inhibition, % at 12.5 µM | 320,000 compounds, 0.96% hits;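 active means mean replicate inhibition of at least 70% and a set share of replicates each scoring 70 or more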
Target sequence (Q61009 whole entry, looked up): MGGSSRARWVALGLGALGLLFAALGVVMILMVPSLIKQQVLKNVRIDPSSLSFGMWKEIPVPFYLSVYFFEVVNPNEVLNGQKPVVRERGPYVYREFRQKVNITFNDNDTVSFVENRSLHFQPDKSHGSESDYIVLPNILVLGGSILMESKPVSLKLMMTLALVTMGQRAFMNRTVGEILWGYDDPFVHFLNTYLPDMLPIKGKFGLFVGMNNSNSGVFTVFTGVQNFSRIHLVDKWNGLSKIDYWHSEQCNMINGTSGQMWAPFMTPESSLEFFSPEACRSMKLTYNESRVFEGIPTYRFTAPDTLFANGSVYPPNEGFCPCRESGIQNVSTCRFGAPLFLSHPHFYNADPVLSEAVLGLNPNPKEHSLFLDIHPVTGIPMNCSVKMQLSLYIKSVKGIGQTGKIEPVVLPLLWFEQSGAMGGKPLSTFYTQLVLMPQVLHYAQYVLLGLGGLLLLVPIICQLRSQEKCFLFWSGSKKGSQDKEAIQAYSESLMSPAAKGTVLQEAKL
NOD2 RIPK2 PPI = blocks binding of human NOD2 to RIPK2; O43353; CHO BLA complementation NOD2-RIPK2, CCF4 ratio; inhibition, % at 4.98 µM; 360,000 compounds, 0.38% hits; AID 624267; in the data active means inhibition above about 21%
TLR4-MyD88 BLA = blocks binding of human TLR4 to MyD88; O00206+Q99836; HeLa CL3-4 TLR4/MyD88 BLA complementation, FRET ratio; inhibition, % at 8.4 µM; 200,000 compounds, 0.18% hits; AID 861; in the data active means inhibition above about 25%
Lipid droplet = modulators of hepatic lipid droplet formation; AML12 mouse hepatocytes, oleate lipid droplets, BODIPY imaging; inhibition, % at 6.5 µM; 240,000 compounds, 0.4% hits; AID 1656;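 active means lipid droplet intensity inhibited by at least 50%, with more than 500 cells counted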
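System: AML12 hepatocytes (mouse). Probe or stimulus: oleic acid at 100 µM to induce lipid droplet formation. Times: overnight treatment with compound plus oleate. Detection: Image-based BODIPY and DAPI two-channel analysis. Evaluation: percent inhibition of filter-corrected integrated lipid droplet intensity per well.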
TLR9-MyD88 inh = blocks human TLR9 binding to MyD88; AID 504734; inhibition, % at 4.98 µM; 340,000 compounds, 0.21% hits; Q9NR96+Q99836; CHO BLA complementation TLR9-MyD88, CCF4 FRET ratio;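 active means inhibition above the mean over all tested compounds plus 3 SD, cut at about 21% in these data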
SR-BI uptake up = enhances SR-BI lipid uptake from DiI-HDL; CHO ldlA[mSR-BI] cells, DiI-HDL uptake fluorescence, 3 h; 100 = double the neutral-control signal; activation, % at 12.5 µM; 320,000 compounds, 0.096% hits;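 active means mean replicate activation of at least 60% and every replicate at or above 60%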
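Test system: SR-BI-overexpressing, LDLR-lacking CHO cells; Medium: Ham's F12 with 0.5% BSA, HEPES 25 mM, pH 7.4; Schedule: 3 h, 37 °C; Technique: bottom-read fluorescence, 550/595 nm.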
Numbers stand for hits; n = inactive; x = not tested or not shown.

SMILES	SR-BI HDL uptake	NOD2 RIPK2 PPI	TLR4-MyD88 BLA	Lipid droplet	TLR9-MyD88 inh	SR-BI uptake up
COc1cc(/C=C/C(=O)OCC(=O)Nc2ccc(S(=O)(=O)N3CCCC3)cc2)ccc1O	82.0	n	n	n	n	n
Cc1cccc(NC(=O)C2CCN(S(=O)(=O)c3ccc4c(c3)NC(=O)CO4)CC2)c1	n	n	x	n	n	n
COc1ccc(-c2csc(C3=C(O)CN(Cc4ccc(Cl)cc4)C3=N)n2)cc1OC	87.1	n	n	n	n	n
COC(=O)c1cn(C(=O)/C=C/c2ccc(OC)c(OC)c2)c2ccccc12	92.6	n	n	n	n	n
COc1ccc(NC(=O)c2cc(-c3ccccc3)nc3c2c(C)nn3-c2ccccc2)c(OC)c1	88	n	n	n	n	n
COc1cc(OC)c(NC(=S)Nc2cccc(C(C)=O)c2)cc1Cl	87	n	n	x	n	n
O=Cc1c(Sc2ccccn2)nc2ccccn2c1=O	77.3	n	n	n	n	n
O=[N+]([O-])c1cccc(NC(=S)Nc2nc(-c3ccccc3Cl)cs2)c1	84	n	x	n	n	n
CCOc1ccc(-c2c(C(=O)N/N=C/c3ccc(OC(C)C)cc3)nnn2-c2nonc2N)cc1	77	n	n	n	n	n
Cc1cc(N/N=C/c2ccc(O)cc2O)nc(-n2nc(C)cc2C)n1	94	n	n	n	n	n
COCCn1c(=NC(=O)CCS(=O)(=O)c2ccccc2)sc2cc(C)ccc21	n	n	x	n	n	n
CCc1nc2c(OCCC3CCCCC3)cccn2c1N(C=O)Cc1ccc(OC)cc1	x	n	x	x	x	x
COc1cccc(C(=O)NNC(=O)c2ccc3ccccc3c2O)c1	108	n	x	x	n	n
COc1ccc(CC(=O)Nc2sccc2C#N)cc1S(=O)(=O)N1CCOCC1	n	n	x	x	n	n
COCC(C)N1CC(O)=C(c2nc(-c3ccc(Cl)cc3)cs2)C1=N (stereo unspecified)	81.5	n	n	n	n	n
O=C(CCCC(=O)NN=Cc1ccc(Cl)cc1Cl)NN=Cc1ccc(Cl)cc1Cl	96	n	x	x	n	n
COc1ccc(NC(=O)c2cc(-c3ccc(C)o3)nc3ccccc23)cc1OC	83	n	n	n	n	n
COc1cccc(/C=N/NC(=O)CNC(=O)c2ccc3c(c2)OCCO3)c1O	n	n	n	n	n	n
COc1ccc(NC(=O)N(C)C[C@@H]2OCc3cnnn3CCCC(=O)N([C@@H](C)CO)C[C@H]2C)cc1	x	n	x	x	n	x
CC(CC(=O)Nc1cccnc1)c1ccccc1 (stereo unspecified)	n	n	n	n	n	n
Cn1ccnc1SCC(=O)c1ccc([N+](=O)[O-])cc1	n	n	n	n	n	n
CCOC(=O)c1sc2nc(C)cc(-c3ccccc3)c2c1N	n	n	n	n	n	n
CCC(=O)Nc1ccc2c(c1)Cc1cc(NC(=O)CC)ccc1-2	74.0	n	x	n	n	n
COc1ccccc1/C=N\NC(=O)c1c(C)nc2ccc(Cl)cn12	n	n	x	n	n	n
CC(O)(c1ccc(F)c(F)c1)c1nc(/C=C/c2ccc(C(F)(F)F)cc2)cs1 (stereo unspecified)	x	n	x	x	x	x
SMILES	SR-BI HDL uptake	NOD2 RIPK2 PPI	TLR4-MyD88 BLA	Lipid droplet	TLR9-MyD88 inh	SR-BI uptake up
CC(C)(C)OC(=O)N1CCC[C@H]1c1nnc(SCc2ccc(Cl)cc2)o1	n	n	x	n	n	n
Cc1nnc(SCC(=O)NNC(=O)COc2ccc(Cl)cc2)n1C	n	n	x	n	n	n
C/C(=N\NC(=O)c1cc(C)nc2ccccc12)c1ccc([N+](=O)[O-])cc1	n	n	n	n	n	n
Cc1ccc(-c2ccc(/C=N/NC(N)=S)o2)cc1	95.6	n	x	n	n	n
C=CCCC(=O)Nc1nc(C)c(-c2csc(Nc3ccccc3OC)n2)s1	70.7	n	n	x	n	n
O=C(NC1CCN(C(=O)c2cccc([N+](=O)[O-])c2)CC1)c1ccccc1	n	n	x	x	n	n
CCC(C)C(=O)Nc1nc(C)c(-c2csc(Nc3ccccc3OC)n2)s1 (stereo unspecified)	77.9	n	n	x	n	n
COCCNc1ccc([N+](=O)[O-])cc1C(=O)NC1CCCc2ccccc21 (stereo unspecified)	79.0	n	x	x	n	n
COc1ccc(CCNC(=O)c2cccc([N+](=O)[O-])c2)cc1OC	n	n	x	x	n	n
COc1cccc(-c2csc(NC(=O)Nc3ccccc3)n2)c1	77.3	n	x	n	n	n
O=C(CN1C(=O)NC2(CCCC2)C1=O)NNC(=O)c1ccccc1	n	n	x	x	n	n
C=CCNC(=S)Nc1ccc(N(C)C)cc1	x	n	x	n	n	x
CC(=O)Nc1ccc(Nc2nc(-c3sc(C)nc3C)cs2)cc1	74	n	x	n	n	n
CC(=O)c1ccc(N2CCN(CC(=O)NC(=O)NCc3ccccc3)CC2)cc1	n	n	x	x	n	n
O=C1C(=O)c2ccc(-c3ccccc3)cc2-c2ccccc21	92.5	n	n	n	n	n
CCOc1ccc(-n2cc(C(=O)N3CCCCCC3)c3cc(OC)c(OC)cc3c2=O)cc1	74.6	n	n	x	n	n
CCc1c(C(=O)N/N=C/c2sccc2C)nnn1-c1nonc1N	77.0	n	x	n	n	n
C=CCCC(=O)Nc1nc(C)c(-c2csc(Nc3cc(Cl)ccc3OC)n2)s1	86.9	n	n	x	n	n
Cc1cccc(N2C(=O)N3[C@H](c4ccc(Br)cc4)[C@@H]4C(=O)N(C(C)(C)C)C(=O)[C@@H]4[C@]3(C)C2=O)c1	n	n	x	n	n	60.1
CCCN(CCC)C(=O)CC(c1ccccc1)c1ccco1 (stereo unspecified)	n	n	x	n	n	n
CN(C(=O)COC(=O)Cn1cnc2ccccc21)C1CCCCC1	n	n	x	x	n	n
Cc1cccc(CCNC(=O)c2cc(S(=O)(=O)N3CCCCC3)c[nH]2)c1	n	n	x	n	n	n
O=C(CCCC(=O)Nc1cccc(Br)c1)N/N=C/c1cc([N+](=O)[O-])ccc1O	n	n	x	n	n	n
COc1cc(C(=O)Nc2nc3ccc(C)cc3s2)ccc1OCc1c(C)noc1C	n	n	n	x	n	n
CCCCC/C=N/NC(=O)c1[nH]c2ccc([N+](=O)[O-])cc2c1C	98.3	n	x	n	n	n
OCC[C@@H]1C[C@H](O)[C@@H](O)[C@]2(OCCc3cc(Cl)ccc32)O1	x	n	x	x	x	x
COc1ccc(/C=C/S(=O)(=O)NCc2ccccc2)cc1OC	n	n	n	n	n	n
CCc1ccc(NC(=O)NNC(=O)c2cc3ccccc3cc2O)cc1	n	n	x	n	n	n
O=C(O)C1C2C=CC(C2)C1C(=O)NCc1ccc(Cl)cc1Cl (stereo unspecified)	n	n	x	n	n	n
